Laboratory results published in ChEMBL document CHEMBL4002592, “Piperlongumine derived cyclic sulfonamides (sultams): Synthesis and in vitro exploration for therapeutic potential against HeLa cancer cell lines” (2017).
Where a name gives a salt, the structure may show the parent alone.

Columns and labels:
Format in all cases: functional
HeLa [1] = assay: Cytotoxicity against human HeLa cells assessed as cell growth at 10^-4 M after 48 hrs by SRB assay relative to control; conditions: read-out: Activity
Summary of the method: (§1)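 HeLa (NCI source) kept in RPMI 1640 with 10% FBS and 2 mM L-glutamine, 37°C, 5% CO2. Cells seeded at 5,000/well, incubated overnight, then exposed 48 h to drug at final 10^-4 to 10^-7 M from 10^-2 M DMSO stock. Fixed with 10% TCA, stained with 0.4% SRB for 20 min, dye dissolved in 10 mM Tris, OD 540 nm. % growth = 100×(T–T₀)/(C–T₀). Mean of three experiments.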

HeLa [2] = assay: Cytotoxicity against human HeLa cells assessed as cell growth at 10^-7 M after 48 hrs by SRB assay relative to control; conditions: read-out: Activity; summary of the method: as §1
HeLa [3] = assay: Cytotoxicity against human HeLa cells assessed as cell growth at 10^-6 M after 48 hrs by SRB assay relative to control; conditions: read-out: Activity; summary of the method: as §1
HeLa [4] = assay: Cytotoxicity against human HeLa cells assessed as growth inhibition after 48 hrs by SRB assay
Summary of the method: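 HeLa in RPMI 1640/10% FBS/2 mM glutamine, seeded at 5,000 cells/well overnight, then treated 48 h at final 10^-4 to 10^-7 M (DMSO stock 10^-2 M). Read by SRB: TCA fixation, 0.4% SRB stain, Tris solubilisation, OD 540 nm. Growth corrected for time-zero OD. Mean % growth plotted against molar concentration; GI50 taken as the concentration giving 50% growth inhibition.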

HeLa [5] = assay: Cytotoxicity against human HeLa cells assessed as cell growth at 10^-5 M after 48 hrs by SRB assay relative to control; conditions: read-out: Activity; summary of the method: as §1

SMILES | growth at 100 µM (HeLa [1]) [%] | growth at 0.1 µM (HeLa [2]) [%] | growth at 1 µM (HeLa [3]) [%] | GI50 (HeLa [4]) [µM] | growth inhibition (GI) (HeLa [4]) | growth at 10 µM (HeLa [5]) [%]
Cc1ccc(C(=O)N2CCC=CS2(=O)=O)cc1[N+](=O)[O-] | -11.2 | 97.1 | 93.7 | 39.2 | Dose-dependent effect | 67.6
O=C(/C=C/c1cccs1)N1CCC=CS1(=O)=O | -75.3 | 92.1 | 74.2 | 18.8 | Dose-dependent effect | 53.4
COc1cc(/C=C/C(=O)N2CCC=CS2(=O)=O)cc(OC)c1OC | -80.6 | 79.8 | 71.4 | 14.3 | Dose-dependent effect | 46.8
O=C(c1cccc(Cl)c1)N1CCC=CS1(=O)=O | 10.8 | 100 | 86.7 | 45.4 | Dose-dependent effect | 55.4
Cc1ccc(/C=C/C(=O)N2CCC=CS2(=O)=O)cc1 | -33.5 | 86.8 | 81.4 | 18.6 | Dose-dependent effect | 26.3
O=C(/C=C/c1ccccc1F)N1CCC=CS1(=O)=O | -75.3 | 78.5 | 62.3 | 13.7 | Dose-dependent effect | 52.4
O=C(/C=C/c1c[nH]c2ccc(F)cc12)N1CCC=CS1(=O)=O | -48 | 90.4 | 87.6 | 18.8 | Dose-dependent effect | 25.3
COc1ccccc1/C=C/C(=O)N1CCC=CS1(=O)=O | -80.1 | 76.7 | 35 | 0.1 | Dose-dependent effect | 14.6
Cc1cccc(/C=C/C(=O)N2CCC=CS2(=O)=O)c1 | -67.1 | 99.9 | 89.5 | 20.7 | Dose-dependent effect | 35
O=C(/C=C/c1cccc(F)c1)N1CCC=CS1(=O)=O | -69 | 96.8 | 42.4 | < 0.1 | Dose-dependent effect | -39.2
O=C(/C=C/c1cccc(-c2ccccc2)c1)N1CCC=CS1(=O)=O | -63 | 97.6 | 86.5 | 19.8 | Dose-dependent effect | 32.9
COc1cccc(/C=C/C(=O)N2CCC=CS2(=O)=O)c1 | -79.7 | 90.8 | 92.2 | 23.7 | Dose-dependent effect | 68.7
O=C(/C=C/c1ccc([N+](=O)[O-])cc1)N1CCC=CS1(=O)=O | -71.6 | 100 | 90.4 | 24.4 | Dose-dependent effect | 59
O=C(/C=C/c1ccoc1)N1CCC=CS1(=O)=O | -78.1 | 92 | 80.2 | 20.3 | Dose-dependent effect | 57.7
COc1cccc2c1C(=O)c1c(O)c3c(c(O)c1C2=O)C[C@@](O)(C(=O)CO)C[C@@H]3O[C@H]1C[C@H](N)[C@H](O)[C@H](C)O1 [DOXORUBICIN HYDROCHLORIDE] | -84.6 | -76.8 | -82.9 | < 0.1 | – | -84.1
COc1cc(/C=C/C(=O)N2CCC=CS2(=O)=O)cc(OC)c1 | -78.4 | 82.5 | 32.5 | < 0.1 | Dose-dependent effect | -60.1
O=C(/C=C/c1ccc(Cl)cc1)N1CCC=CS1(=O)=O | -30.5 | 90.7 | 80.2 | 26.4 | Dose-dependent effect | 53.5
O=C(/C=C/c1c(Cl)nc2ccccn12)N1CCC=CS1(=O)=O | -78.5 | 87 | 59 | 8.2 | Dose-dependent effect | 20.6
O=C(/C=C/c1cccc(C(F)(F)F)c1)N1CCC=CS1(=O)=O | -64.8 | 95.5 | 86.3 | 19.6 | Dose-dependent effect | 34.9
COc1ccc(/C=C/C(=O)N2CCC=CS2(=O)=O)cc1 | -55.3 | 84.7 | 83.8 | 24.4 | Dose-dependent effect | 68.1
